Results from different studies.
Lines come from different studies, so protocols differ.
CYP2C9: Cytochrome P450 2C9 (CYP2C9, Homo sapiens, UniProt P11712)
MAPK3: Mitogen-activated protein kinase 3 (MAPK3, Homo sapiens, UniProt P27361)
AKT1: RAC-alpha serine/threonine-protein kinase (AKT1, Homo sapiens, UniProt P31749)
DPP4: Dipeptidyl peptidase 4 (DPP4, Homo sapiens, UniProt P27487)
CDK9 with cyclin T1: Cyclin-dependent kinase 9, with cyclin T1 (CDK9, Homo sapiens, UniProt P50750)
TNKS: Poly [ADP-ribose] polymerase tankyrase-1 (TNKS, Homo sapiens, UniProt O95271)
FABP4: Fatty acid-binding protein, adipocyte (FABP4, Homo sapiens, UniProt P15090)

CN(C)C(=O)c1cc2cnc(Nc3ccc(-c4ccc5c(=O)cc(N6CCOCC6)oc5c4)cc3)nc2n1C1CCCC1 — IC50 (CYP2C9; enzyme activity, inhibitor, fluorescence; pH 8): 0.044 µM
c1ccc(-c2ccc3c(c2)NC(C2Nc4cc(-c5ccccc5)ccc4O2)O3)cc1 (stereo not shown) — IC50 (MAPK3; enzyme activity, inhibitor, ADP detection): 10.6 µM
Cc1cc(-c2ccnc3[nH]cc(F)c23)cc(F)c1[C@@]1(O)[C@H](C)CN(C(=O)CN)C[C@@H]1C — IC50 (AKT1; enzyme activity, inhibitor, radiometric): 0.165 µM
Cc1cc(O)c(-c2ccc([C@@H](C)CN(C)C)cc2)c2c1[nH]c(=O)c1sccc12 — IC50 (Cyclin-dependent kinase 1, with cyclin A (CDK1, Homo sapiens, UniProt P06493); enzyme activity, inhibitor): > 1 µM
CNCC(=O)OCc1cccnc1N(C)C(=O)OC(C)[n+]1cnn(C[C@](O)(c2cc(F)ccc2F)[C@@H](C)c2nc(-c3ccc(C#N)cc3)cs2)c1 (stereo partly shown) — IC50 (DPP4; enzyme activity, inhibitor, absorbance): 6.6 µM
Cc1nc2c(F)cc(-c3ccnc(Nc4ccc5c(=O)cc(N6CCOCC6)oc5c4)n3)cc2n1C(C)C — IC50 (CDK9 with cyclin T1; enzyme activity, inhibitor, radiometric): 0.024 µM
COc1cc(-c2ccccc2)ncc1C(=O)Nc1ccc2c(=O)[nH]c(-c3ccc(C(C)(C)O)cc3)nc2c1 — IC50 (TNKS; enzyme activity, inhibitor): 0.0869 µM
OC1(c2ccc(-c3ccnc4[nH]cc(F)c34)cc2)CCCNC1 (stereo not shown) — IC50 (AKT1; target engagement in cells, BRET): 22.4 µM
Nc1ncnc2c1ncn2[C@@H]1O[C@H](CSCC[C@H](N)C(=O)O)[C@@H](O)[C@H]1O — IC50 (Histone-lysine N-methyltransferase SETDB1 (SETDB1, Homo sapiens, UniProt Q15047); enzyme activity, inhibitor): 2.21 µM
CCc1oc2ccccc2c1C(=O)c1cc(Br)c(O)c(Br)c1 — IC50 (SLC22A13 (Homo sapiens, UniProt Q9Y226); transporter uptake, inhibitor, radiometric; oocytes): 12.5 µM
Clc1ccc(C2(c3ccc(-c4ccnc5[nH]ccc45)cc3)CCNCC2)cc1 — IC50 (AKT1; target engagement in cells, BRET): 0.046 µM
CCCCCCCCCCC(=O)O — IC50 (FABP4; ligand displacement, fluorescence; pH 7.5): 2.25 µM
CNS(=O)(=O)c1ccc(Nc2ncc(C(F)(F)F)c([C@H]3CC[C@@](C)(O)CC3)n2)c(C)c1 — IC50 (CDK9 with cyclin T1; enzyme activity, inhibitor, radiometric): > 10 µM
Cc1cc2c(C(N)=O)c(N)n(-c3c(C)ccc(O)c3C)c2nc1C — IC50 (Proto-oncogene tyrosine-protein kinase Src (SRC, Homo sapiens, UniProt P12931); enzyme activity, inhibitor, TR-FRET): 0.0064 µM
Cc1ccc(OCC(=O)N[C@@H](Cc2c[nH]c3ccccc23)C(=O)OC(C)C)cc1 — IC50 (CYP2C9; enzyme activity, inhibitor; human, liver microsomes; 30 min): > 50 µM
COc1ccc(-c2coc3cc(O)ccc3c2=O)cc1O — IC50 (CYP2C9; enzyme activity, inhibitor; human, liver microsomes; 15 min): 13.3 µM
COc1ccc2c(=O)[nH]c3c(nnn3Cc3ccc(C)cc3)c2c1 — IC50 (TNKS; enzyme activity, inhibitor, fluorescence): 0.112 µM
CCCCCCCCC(=O)O — IC50 (FABP4; ligand displacement, fluorescence; pH 7.5): 30 µM
CC(C)(O)c1ccc(-c2nc3cc(NC(=O)c4cnc(OCc5ccccc5)nc4)ccc3c(=O)[nH]2)cc1 — IC50 (TNKS; enzyme activity, inhibitor): 6.36 µM
O=C(O[C@@H]1[C@@H](O)[C@H](Oc2cc(O)c3c(c2)O[C@H](c2ccccc2)CC3=O)O[C@@H]2COC(=O)c3cc(O)c(O)c(O)c3-c3c(cc(O)c(O)c3O)C(=O)O[C@@H]12)c1cc(O)c(O)c(O)c1 — IC50 (Protein disulfide-isomerase A3 (PDIA3, Homo sapiens, UniProt P30101); enzyme activity, inhibitor, fluorescence): 3.3 µM
CC(C)(O)c1ccc(-c2nc3cc(NC(=O)c4ccc(-c5ccccc5)nc4)ccc3c(=O)[nH]2)cc1 — IC50 (TNKS; enzyme activity, inhibitor): 0.528 µM
COc1ccc(-c2cc(=O)c3ccc(Nc4ncc5cc(C(=O)N(C)C)n(C6CCCC6)c5n4)cc3o2)cc1 — IC50 (CDK9 with cyclin T1; enzyme activity, inhibitor, radiometric): 0.00076 µM
CC1CNCCC1(O)c1ccc(-c2ccnc3[nH]cc(F)c23)cc1 (stereo not shown) — IC50 (AKT1; enzyme activity, inhibitor, radiometric): 0.132 µM
CCN(CC)CCNC(=O)c1ccc(NCN2C(=O)NC(c3ccccc3)(c3ccccc3)C2=O)cc1 — IC50 (MAPK3; enzyme activity, inhibitor, ADP detection): > 250 µM
c1cc(-c2ccc(C3CCNCC3)cc2)c2cc[nH]c2n1 — IC50 (AKT1; target engagement in cells, BRET): > 50 µM
CC(=O)N1C(=O)NC(C)=C(C(=O)OCC(C)C)C1c1cccc([N+](=O)[O-])c1 (racemic) — IC50 (Voltage-dependent T-type calcium channel subunit alpha-1H (CACNA1H, Homo sapiens, UniProt O95180); ion current, inhibitor, patch clamp): 1.7 µM
Cc1cc(S(=O)(=O)NCCO[C@H]2CC[C@H](CN3CCC(c4ccn5c(N6CCC(=O)NC6=O)cnc5c4)CC3)CC2)ccc1Nc1ncc2cc(Cl)c(=O)n(C3CCCC3)c2n1 — IC50 (CDK9 with cyclin T1; enzyme activity, inhibitor, radiometric): > 10 µM
Cc1c(N2CCOCC2)oc2c(-c3ccc(Nc4ncc5cc(C(=O)N(C)C)n(C6CCCC6)c5n4)cc3F)cccc2c1=O — IC50 (CDK9 with cyclin T1; enzyme activity, inhibitor, radiometric): 0.338 µM
C[C@@H]1CNC[C@H](C)[C@@]1(O)c1ccc(-c2ccnc3[nH]cc(F)c23)cc1 — IC50 (AKT1; target engagement in cells, BRET): 38.9 µM
COc1ccc(-c2coc3cc(O)ccc3c2=O)cc1 — IC50 (CYP2C9; enzyme activity, inhibitor; human, liver microsomes; 15 min): 5.63 µM
CN(C)C(=O)c1cc2cnc(Nc3ccc(-c4ccc5c(=O)cc(N6CCNCC6)oc5c4)cc3)nc2n1C1CCCC1 — IC50 (CDK9 with cyclin T1; enzyme activity, inhibitor, radiometric): 0.0062 µM
CCCCCCCCCCCC(=O)O — IC50 (FABP4; ligand displacement, fluorescence; pH 7.5): 2.28 µM
O=C(O)C(F)(F)C(F)(F)C(F)(F)C(F)(F)C(F)(F)C(F)(F)C(F)(F)C(F)(F)C(F)(F)C(F)(F)C(F)(F)C(F)(F)C(F)(F)C(F)(F)C(F)(F)F — IC50 (Sterol carrier protein 2 (Homo sapiens, UniProt P22307); ligand displacement, fluorescence): 19.1 µM
CNS(=O)(=O)c1ccc(Nc2ncc(C(F)(F)F)c(N3CCC[C@](C)(O)C3)n2)c(C)c1 — IC50 (CDK9 with cyclin T1; enzyme activity, inhibitor, radiometric): > 10 µM
CN(C)C(=O)c1cc2cnc(Nc3ccc4c(=O)cc(N5CCNCC5)oc4c3)nc2n1C1CCCC1 — IC50 (CDK9 with cyclin T1; enzyme activity, inhibitor, radiometric): 0.00106 µM
OC1(c2ccc(-c3ccnc4[nH]cc(F)c34)cc2)CCNC1 (stereo not shown) — IC50 (AKT1; enzyme activity, inhibitor, radiometric): 0.475 µM
O=C(O)C(F)(F)C(F)(F)C(F)(F)C(F)(F)F — IC50 (FABP4; ligand displacement, fluorescence; pH 7.5): 793 µM
O=C(NO)c1ccc(Cn2cnc3c(Nc4ccc(Cl)cc4)ncnc32)cc1 — IC50 (AKT1; enzyme activity, inhibitor, radiometric): > 20 µM
CN(C)C(=O)c1cc2cnc(Nc3ccc(-c4cccc5c(=O)cc(N6CCNCC6)oc45)cc3)nc2n1C1CCCC1 — IC50 (CDK9 with cyclin T1; enzyme activity, inhibitor, radiometric): 0.0133 µM
OC1(c2ccc(-c3ccnc4[nH]cc(F)c34)cc2)CCCNCC1 (stereo not shown) — IC50 (AKT1; enzyme activity, inhibitor, radiometric): 0.4 µM
CCCCCCCCCCCCCC(=O)O — IC50 (FABP4; ligand displacement, fluorescence; pH 7.5): 1.34 µM
COc1ccc(-c2oc3cc(Nc4ncc5cc(C(=O)N(C)C)n(C6CCCC6)c5n4)ccc3c(=O)c2F)cc1 — IC50 (CDK9 with cyclin T1; enzyme activity, inhibitor, radiometric): 0.0276 µM
C[C@@H](O)[C@H]1C(=O)N2C(C(=O)O)=C(S[C@@H]3CN[C@H](C(=O)N(C)C)C3)[C@H](C)[C@H]12 — IC50 (DPP4; enzyme activity, inhibitor, absorbance): 45.8 µM
